# Source: PubChem BioAssay
# Activity calls are given as the source filed them.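 How the source made its calls, unless noted: active means GFP response above 150% of the DMSO level; inconclusive means fewer than 70 events counted for a yeast strain; inactive means the rest.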
# What was measured:
# [1] = RPL19A-GFP modulators, yeast TOR pathway, confirmation, cell-based, S. cerevisiae, flow cytometry, cherry picks, mother/daughter gates (AID 2270;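 active means GFP response below 50% of the DMSO control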); conditions: S. cerevisiae RPL19A-GFP strain, 3 h, at 10 µM, stronger effect = lower value, 100 = same GFP as DMSO wells
# [2] = LAP4-GFP expression modulators in yeast, confirmation, cell-based, cherry picks, flow cytometry, mother/daughter gates (AID 2271;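 active means GFP response above 150% of the DMSO control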;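 further: ratio of sample to DMSO plate mean so 100% equals DMSO level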); conditions: S. cerevisiae LAP4-GFP strain, 3 h, at 10 µM, stronger effect = higher value, 100 means same as DMSO control
# In short: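 System: GFP-fusion yeast strain | Input: Yeast cells seeded at OD600 of 0.2 | Technique: HT flow cytometry, GFP fluorescence channel | Read-out: % GFP response vs DMSO | Dosing: Single test-compound dose, 10 µM final | Controls: Positive rapamycin (400 ng/mL), negative DMSO | Times: 3 h treatment at 30 °C with rotation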
# [3] = modulators of MEP2-GFP levels in yeast, confirmation, S. cerevisiae, flow cytometry GFP, cherry picks (AID 2272;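 active means GFP response above 150% of the DMSO control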;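 further: ratio of well signal to plate DMSO mean so 100% equals DMSO level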); conditions: S. cerevisiae MEP2-GFP strain, 3 h, at 10 µM, stronger effect = higher value
# [4] = AGP1-GFP expression modulators, hit retest, confirmation, cell-based, flow cytometry, S. cerevisiae, cherry picks (AID 2273);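 further: median GFP channel fluorescence over the whole cell population gate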; conditions: S. cerevisiae AGP1-GFP strain, 3 h, at 10 µM
# [5] = modulators of CIT2-GFP expression in yeast, confirmation, S. cerevisiae, GFP fusion, cherry picks, mother/daughter gates (AID 2274); conditions: S. cerevisiae CIT2-GFP strain, flow cytometry, 3 h, at 10 µM, stronger effect = higher value
# [6] = measured here: daughter cell gate
# [7] = measured here: mother cell gate
# [8] = measured here: daughter cell gate response
# [9] = measured here: mother cell gate response
SMILES,GFP response vs DMSO [1],"GFP response vs DMSO [1, 6] [%]","GFP response vs DMSO [1, 7] [%]",GFP response relative to DMSO [2],"GFP response relative to DMSO [2, 8] [%]","GFP response relative to DMSO [2, 9] [%]",GFP response vs DMSO [3],"GFP response, % of DMSO [4]","GFP response, % of DMSO [5]","GFP response, % of DMSO [5, 6] [%]","GFP response, % of DMSO [5, 7] [%]"
C(=N\Nc1ccccn1)/c1c[nH]c2ccccc12,103% (inactive),102,104,97% (inactive),95.9,96.2,101% (inactive),104% (inactive),100% (inactive),99.2,98.1
CC(=O)Oc1ccc(N2C(=O)C3C4C=CC(O4)C3C2=O)cc1 (stereo not drawn),98.2% (inactive),99.1,98.9,102% (inactive),101,101,107% (inactive),96.8% (inactive),99.7% (inactive),99.1,99.7
COc1ccc(/C=N\NC(=O)c2cc(OCC(F)(F)F)ccc2OCC(F)(F)F)cc1,93.7% (inactive),97.9,94,96.7% (inactive),97.6,98.3,102% (inactive),94.8% (inactive),98.3% (inactive),99.1,95
O=S(=O)(CCN(CCS(=O)(=O)C(F)(F)F)CC1CCCO1)C(F)(F)F (stereo not drawn),92.9% (inactive),96.2,86.3,219% (active),179,210,118% (inactive),94.5% (inactive),111% (inactive),115,96.8
O=C1c2cccc3c([N+](=O)[O-])ccc(c23)C(=O)N1O,131% (inactive),136,124,249% (active),250,251,404% (active),132% (inactive),256% (active),247,223
Cc1ccccc1C(=O)Nc1cccc(C#N)c1,95.6% (inactive),96.7,94.2,97.7% (inactive),99,97.4,108% (inactive),99.8% (inactive),97.2% (inactive),99.3,97.1
CCOc1cc(-c2noc(-c3cccnc3)n2)ccc1OC,95.8% (inactive),94.7,95,98.9% (inactive),99,100,103% (inactive),100% (inactive),106% (inactive),103,106
O=C(CSc1cccc[n+]1[O-])CSc1cccc[n+]1[O-],97.8% (inactive),101,95,119% (inactive),116,120,103% (inactive),103% (inactive),97.2% (inactive),101,98.2
Clc1ccccc1N=C1NN=C(c2cccs2)CS1,96.8% (inactive),93.4,95.7,108% (inactive),106,113,90.5% (inactive),98.8% (inactive),90.1% (inactive),88.4,89.5
O=C1CC(Sc2ncccn2)C(=O)N1c1ccccc1C(F)(F)F (stereo not drawn),100% (inactive),100,100,98.7% (inactive),102,99.3,100% (inactive),98.9% (inactive),96.5% (inactive),96.5,97.7
COc1ccc(C2N(c3ccc(Cl)cc3)N=C(C(C)=O)N(C)N2C(C)=O)cc1 (stereo not drawn),100% (inactive),99.6,100,104% (inactive),101,103,101% (inactive),101% (inactive),106% (inactive),106,106
CCNC(=O)/C(C#N)=C/c1c(N2CC(C)OC(C)C2)nc2ccccn2c1=O (stereo not drawn),97.8% (inactive),99.3,98.1,99.5% (inactive),102,99.4,99% (inactive),106% (inactive),103% (inactive),103,104
O=[N+]([O-])c1c(Nc2ccccn2)cc(Cl)c2nonc12,139% (inactive),86.3,129,478% (active),123,522,966% (active),143% (inactive),979% (active),103,906
COc1cc(C(=O)ON=C2C3CC4CC(C3)CC2C4)cc(OC)c1OC,97.4% (inactive),97.6,95.6,108% (inactive),102,111,107% (inactive),61.1% (inactive),145% (inactive),136,147
CCc1nnc(NC(=O)c2ccc(S(=O)(=O)N(CC)Cc3ccccc3)cc2)o1,98.4% (inactive),97.8,98.8,102% (inactive),105,99.5,102% (inactive),101% (inactive),105% (inactive),106,104
COc1ccccc1NC(=O)c1ccc(N)cc1,98% (inactive),98,98.1,100% (inactive),102,100,99.5% (inactive),98.7% (inactive),102% (inactive),104,101
CNC(=O)/C(C#N)=C/c1c(N(Cc2ccccc2)Cc2ccccc2)nc2c(C)cccn2c1=O,97.2% (inactive),98.1,97.8,94.4% (inactive),95.9,93.1,112% (inactive),103% (inactive),106% (inactive),108,104

SMILES,GFP response vs DMSO [1],"GFP response vs DMSO [1, 6] [%]","GFP response vs DMSO [1, 7] [%]",GFP response relative to DMSO [2],"GFP response relative to DMSO [2, 8] [%]","GFP response relative to DMSO [2, 9] [%]",GFP response vs DMSO [3],"GFP response, % of DMSO [4]","GFP response, % of DMSO [5]","GFP response, % of DMSO [5, 6] [%]","GFP response, % of DMSO [5, 7] [%]"
N#C/C(=C\c1cccc(Oc2ccccc2)c1)C(=O)N1CCOCC1,97.8% (inactive),97.8,95.1,137% (inactive),128,141,98.8% (inactive),104% (inactive),90.9% (inactive),90.5,87.8
O=C(Nc1nc(-c2ccc(Cl)s2)cs1)c1cccs1,93.8% (inactive),91,93.7,113% (inactive),107,119,97.2% (inactive),98.8% (inactive),83.3% (inactive),85.2,82.6
CCCc1[nH]nc2c1C(c1ccc(OC)c(CSC3=NCCS3)c1)C(C#N)=C(N)O2 (stereo not drawn),96.8% (inactive),97.3,97.6,109% (inactive),109,107,97.5% (inactive),105% (inactive),95% (inactive),94.6,94.5
Nc1cc(N)nc(SCC(=O)N2CCc3ccccc32)n1,100% (inactive),101,99.7,97.9% (inactive),97.6,96.1,105% (inactive),98.5% (inactive),101% (inactive),101,101
CCS(=O)(=O)Nc1cccc(C2=NN(S(C)(=O)=O)C(c3ccccc3)C2)c1 (stereo not drawn),100% (inactive),101,100,110% (inactive),105,112,120% (inactive),112% (inactive),111% (inactive),112,110
O=C(OCC(=O)N1CCN(C(=O)c2ccco2)CC1)c1cc(-c2ccc(F)cc2)nc2ccccc12,78.9% (inactive),74.3,74.5,133% (inactive),107,138,125% (inactive),138% (inactive),135% (inactive),114,136
O=[N+]([O-])c1ccc(SCCc2ccncc2)cc1,94.8% (inactive),97.4,95.4,99.2% (inactive),99.2,98.3,96.2% (inactive),98.7% (inactive),99.7% (inactive),101,101
O=C(Nc1ccccc1C(=O)O)c1ccccc1,100% (inactive),99.8,101,100% (inactive),102,97.5,102% (inactive),98.9% (inactive),99.3% (inactive),102,98
COCCNC(=O)c1ccc(Cl)c(Cl)c1,97.2% (inactive),95.6,95.3,102% (inactive),101,96.1,100% (inactive),100% (inactive),105% (inactive),103,93.8
COC(=O)c1cccc(-n2c(CCC(=O)O)ccc2-c2cccs2)c1,99.2% (inactive),98.9,100,104% (inactive),103,103,98.8% (inactive),103% (inactive),97.2% (inactive),96.8,97.7
CCOC(=O)c1ccc(NC(=O)CCc2nc(-c3ccccc3)no2)cc1,97.3% (inactive),97,97.5,107% (inactive),107,108,106% (inactive),99.3% (inactive),101% (inactive),101,98.2
COc1cc(NC(C)=O)ccc1NC(=O)c1cc2ccccc2o1,99% (inactive),97.8,98.2,95% (inactive),97.2,96.2,100% (inactive),102% (inactive),100% (inactive),98.1,101
CCN(CC)C(=O)Cn1c(C)c(/C=C/c2cc[n+](C)cc2)c2ccccc21,107% (inactive),106,106,108% (inactive),110,107,126% (inactive),98.6% (inactive),109% (inactive),110,105
O=C(CSc1nc2ccsc2c(=O)n1CC1CCC(C(=O)O)CC1)c1ccc(F)cc1 (stereo not drawn),102% (inactive),100,103,89% (inactive),89.5,91.1,100% (inactive),94.6% (inactive),92.6% (inactive),94.8,92.3
COc1ccccc1-c1nnc(NC(=O)c2ccc(S(=O)(=O)N(C)C)cc2)o1,99.2% (inactive),98.6,98.7,111% (inactive),112,109,119% (inactive),93.3% (inactive),105% (inactive),106,106
Cc1cc(C)c(OCC(=O)Nc2nc(-c3ccccn3)cs2)c(C)c1,98.6% (inactive),98.3,98.8,121% (inactive),115,126,103% (inactive),95.8% (inactive),92.2% (inactive),95.2,88.8
